Laboratory results taken from ChEMBL document CHEMBL1123812, “Pyrroloisoquinoline antidepressants. 2. In-depth exploration of structure-activity relationships” (J Med Chem, 1987).
Active and inactive are the calls of the source.

Columns and labels:
[1] = tested on: Mus musculus; assay: Ability to antagonise intraperitoneal dose; inactive (<10% antagonism) at 30 mgjkg is represented as I-30.; type: functional, organism-based
Method in brief: (§1)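 Nonfasted male Swiss Webster mice, 18–24 g, ten per dose level and in saline controls. Test compound given ip 30 min before tetrabenazine 32 mg/kg ip; dose expressed as free base. Motor activity and ptosis scored. Control response ≤90% corrected by Abbott's formula.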

[2] = target: Sodium-dependent serotonin transporter (Rattus norvegicus) (UniProt P31652); assay: Ability to inhibit the uptake of [3H]- serotonin(5-HT) 0.1 uM concentration at rat brain synaptosomes; type: functional, subcellular
Method in brief: (§2)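 Male Wistar rat brain synaptosomes (P2 fraction): hypothalamus for NE, striatum for DA, cerebral cortex for 5-HT. Buffer is Tris- or HEPES-buffered salt medium with glucose, ascorbate and nialamide, pH 7.4 at 37 °C. Preincubated 10 min at 37 °C with compound. Uptake started with [3H]NE 100–300 nM, [3H]DA 50–300 nM or [3H]5-HT 100–200 nM, incubated 3 min (DA) or 6–10 min (NE, 5-HT). Blanks held on ice. Filtered, counted by scintillation.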

[3] = species: Rattus norvegicus; assay: Ability to inhibit the uptake of tritiated dopamine (DA) 1 uM concentration; type: functional
Method in brief: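 Rat brain synaptosomal [3H]dopamine uptake: striatal P2 fraction, test compound at 1.00 μM. Preincubated at 37 °C, then 50–300 nM [3H]DA for 3 min. Blanks on ice. Filtration and scintillation counting; percent inhibition of control uptake.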

[4] = tested on: Mus musculus; assay: Ability to antagonise intraperitoneal dose; inactive (<10% antagonism) at 30 mg/kg is represented as I-30.; type: functional, organism-based; design: dose 30 mg/kg; method in brief: as §1
[5] = target: Norepinephrine transporter (Rattus norvegicus) (UniProt Q9WTR4); assay: Ability to inhibit the uptake of [3H]norepinephrine (NE) 0.1 uM concentration at rat brain synaptosomes; type: functional, subcellular; method in brief: as §2
[6] = species: Mus musculus; assay: Gross behavioral effects ascertained in mice; C indicates overt convulsant; type: functional, organism-based
Method in brief: (§3)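 Male Swiss Webster mice, 18–24 g, three per dose, given ip doses of 1, 3, 10, 30, 100 and 300 mg/kg. Observed for gross behavior and held for 4 days. Scored as weak (W), stimulant (S), depressant (D) or convulsant (C).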

[7] = target: Norepinephrine transporter (Rattus norvegicus, UniProt Q9WTR4); assay: Inhibition of uptake of tritiated norepinephrine (NE) in rat synaptosomes; type: subcellular, Brain
[8] = species: Mus musculus; assay: Antagonism of tetrabenazine (TBZ)-induced depression in mice measured for ptosis; type: functional; settings: Mus musculus; read-out: ED50; method in brief: as §1
[9] = species: Mus musculus; assay: Antagonism of tetrabenazine (TBZ)-induced depression measured in mice by motor activity; type: functional; settings: Mus musculus; read-out: ED50; method in brief: as §1
[10] = species: Mus musculus; assay: Gross behavioral effects ascertained in mice; W/C indicates weak stimulant or depressant activity of little significance/ overt convulsant; type: functional, organism-based
Method in brief: (§4)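 Male Swiss Webster albino mice, 18–24 g, three per dose, given ip 1, 3, 10, 30, 100 and 300 mg/kg. Gross behaviour observed and held 4 days. Estimated LD50 range from lethality count on day 4. Scored as weak stimulant/depressant, significant stimulant, significant depressant or overt convulsant.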

[11] = target: Sodium-dependent dopamine transporter (Rattus norvegicus, UniProt P23977); assay: Inhibition of the uptake of tritiated dopamine (DA) in rat synaptosomes; type: subcellular, Brain
[12] = target: Sodium-dependent serotonin transporter (Rattus norvegicus) (UniProt P31652); assay: Inhibition of tritiated serotonin(5-HT) uptake at 0.1 uM concentration; type: functional; method in brief: as §2
[13] = species: Mus musculus; assay: Gross behavioral effects ascertained in mice; D indicates significant depressant properties.; type: functional, organism-based; method in brief: as §4
[14] = species: Mus musculus; assay: Gross behavioral effects ascertained in mice; W indicates weak stimulant or depressant activity of little significance.; type: functional, organism-based; method in brief: as §3
[15] = target: Sodium-dependent dopamine transporter (Rattus norvegicus) (UniProt P23977); assay: Ability to inhibit the uptake of [3H]dopamine (DA) 0.1 uM concentration at rat brain synaptosomes; type: functional, subcellular; method in brief: as §2
[16] = tested on: Mus musculus; assay: Ability to antagonise intraperitoneal administration; weakly active (>=10% and <=30% antagonism) at 30 mg/kg is represented as >30; type: functional; settings: ip; method in brief: as §1
[17] = target: T1, Adrenergic receptor alpha-1 (Rattus norvegicus, UniProt P15823+P23944+P43140); assay: Binding affinity towards alpha-1 adrenergic receptor; type: protein assay
T1 sequence (P15823 whole entry): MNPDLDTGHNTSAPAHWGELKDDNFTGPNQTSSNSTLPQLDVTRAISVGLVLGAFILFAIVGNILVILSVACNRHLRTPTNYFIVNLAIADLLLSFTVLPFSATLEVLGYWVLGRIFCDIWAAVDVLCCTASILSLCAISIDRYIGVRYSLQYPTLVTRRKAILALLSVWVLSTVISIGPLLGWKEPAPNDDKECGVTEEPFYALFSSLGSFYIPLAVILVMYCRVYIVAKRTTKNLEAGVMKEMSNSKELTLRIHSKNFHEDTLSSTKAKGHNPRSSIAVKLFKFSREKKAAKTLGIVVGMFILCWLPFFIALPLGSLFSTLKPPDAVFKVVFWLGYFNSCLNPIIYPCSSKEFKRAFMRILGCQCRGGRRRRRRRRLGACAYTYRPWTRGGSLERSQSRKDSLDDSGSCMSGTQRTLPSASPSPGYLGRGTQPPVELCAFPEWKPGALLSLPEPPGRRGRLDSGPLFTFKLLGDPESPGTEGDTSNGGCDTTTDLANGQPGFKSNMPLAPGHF
T1 sequence (P23944 whole entry): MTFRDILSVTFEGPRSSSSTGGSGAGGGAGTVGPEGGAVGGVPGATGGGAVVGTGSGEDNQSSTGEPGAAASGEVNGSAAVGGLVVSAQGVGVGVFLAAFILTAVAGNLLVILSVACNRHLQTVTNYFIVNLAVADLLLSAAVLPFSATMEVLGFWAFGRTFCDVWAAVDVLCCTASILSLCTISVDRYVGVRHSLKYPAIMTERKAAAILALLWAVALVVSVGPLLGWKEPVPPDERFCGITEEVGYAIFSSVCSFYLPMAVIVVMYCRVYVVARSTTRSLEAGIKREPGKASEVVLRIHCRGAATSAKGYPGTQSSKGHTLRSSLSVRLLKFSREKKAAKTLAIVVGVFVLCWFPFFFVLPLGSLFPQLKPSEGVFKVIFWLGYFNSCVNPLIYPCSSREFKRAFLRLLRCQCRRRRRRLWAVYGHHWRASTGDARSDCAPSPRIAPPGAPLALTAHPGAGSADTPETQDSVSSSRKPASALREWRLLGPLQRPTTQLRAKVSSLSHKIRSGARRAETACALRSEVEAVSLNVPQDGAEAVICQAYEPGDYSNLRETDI
T1 sequence (P43140 whole entry): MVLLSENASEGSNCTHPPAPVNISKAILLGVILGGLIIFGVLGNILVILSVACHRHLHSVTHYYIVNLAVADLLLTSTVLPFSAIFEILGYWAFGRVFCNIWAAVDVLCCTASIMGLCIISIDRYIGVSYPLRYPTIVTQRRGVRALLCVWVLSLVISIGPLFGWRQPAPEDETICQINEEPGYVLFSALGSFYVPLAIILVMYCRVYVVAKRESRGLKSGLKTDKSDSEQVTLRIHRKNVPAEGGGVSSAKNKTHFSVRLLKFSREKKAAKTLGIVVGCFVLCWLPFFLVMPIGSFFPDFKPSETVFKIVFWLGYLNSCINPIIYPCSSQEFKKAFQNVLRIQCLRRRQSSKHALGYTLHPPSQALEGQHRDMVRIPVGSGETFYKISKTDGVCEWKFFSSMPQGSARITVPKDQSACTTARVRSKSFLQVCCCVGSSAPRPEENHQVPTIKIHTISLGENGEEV

[18] = target: Muscarinic acetylcholine receptor (Rattus norvegicus) (UniProt P08482+P08483+P08485+P08911+P10980); assay: Binding affinity towards Muscarinic acetylcholine receptor at 1.0 uM concentration; type: protein assay
[19] = target: Adrenergic receptor alpha-2 (Rattus norvegicus) (UniProt P22086+P19328+P22909); assay: Binding affinity towards alpha-2 adrenergic receptor at 1.0 uM concentration; type: protein assay
[20] = species: Mus musculus; assay: Gross behavioral effects ascertained in mice; S indicates significant stimulant properties.; type: functional, organism-based; method in brief: as §3
[21] = target: D(2) dopamine receptor (Rattus norvegicus) (UniProt P61169); assay: Binding affinity towards dopamine receptor D2 at 1.0 uM concentration
Method in brief: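 Rat brain crude synaptic membranes in 20 mM NaHEPES pH 7.5. Ligands: α1 cortex […] 0.4 nM, nonspecific with (-)-NE 100 μM, 30 min at 25 °C. […] D2 striatum [3H]spiperone 0.05 nM with (+)-butaclamol 1 μM, 45 min at 37 °C. S1 cortex [3H]5-HT 1 nM plus glutathione and MgCl2, with 5-HT 10 μM, 20 min at 37 °C. […] Samples filtered on GF/B and counted.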

[22] = target: D(1A) dopamine receptor (Rattus norvegicus, UniProt P18901); assay: Binding affinity towards Dopamine receptor D1
[23] = target: D(2) dopamine receptor (Rattus norvegicus, UniProt P61169); assay: Binding affinity towards Dopamine receptor D2
[24] = species: Rattus norvegicus; assay: Ability to inhibit the uptake of tritiated norepinephrine (NE) at 0.1 uM concentration; type: functional; method in brief: as §2

Norepinephrine transporter, sequence (Q9WTR4 whole entry): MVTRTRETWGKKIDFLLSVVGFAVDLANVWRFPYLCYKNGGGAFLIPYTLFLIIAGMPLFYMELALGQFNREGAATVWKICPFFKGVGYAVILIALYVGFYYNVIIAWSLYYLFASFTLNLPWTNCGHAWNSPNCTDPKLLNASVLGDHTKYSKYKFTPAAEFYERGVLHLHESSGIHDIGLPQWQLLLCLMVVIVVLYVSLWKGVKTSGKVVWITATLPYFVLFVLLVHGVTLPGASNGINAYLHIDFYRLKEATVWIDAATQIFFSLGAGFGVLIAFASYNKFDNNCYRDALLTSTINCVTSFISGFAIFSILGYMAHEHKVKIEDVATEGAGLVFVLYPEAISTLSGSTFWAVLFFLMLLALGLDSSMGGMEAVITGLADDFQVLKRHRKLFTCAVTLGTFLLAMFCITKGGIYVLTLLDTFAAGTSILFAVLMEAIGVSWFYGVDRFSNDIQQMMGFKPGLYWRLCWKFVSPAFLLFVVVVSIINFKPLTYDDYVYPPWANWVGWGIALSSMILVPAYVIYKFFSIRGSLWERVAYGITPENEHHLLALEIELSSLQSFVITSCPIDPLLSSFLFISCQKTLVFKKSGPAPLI
Sodium-dependent dopamine transporter, sequence (P23977 whole entry): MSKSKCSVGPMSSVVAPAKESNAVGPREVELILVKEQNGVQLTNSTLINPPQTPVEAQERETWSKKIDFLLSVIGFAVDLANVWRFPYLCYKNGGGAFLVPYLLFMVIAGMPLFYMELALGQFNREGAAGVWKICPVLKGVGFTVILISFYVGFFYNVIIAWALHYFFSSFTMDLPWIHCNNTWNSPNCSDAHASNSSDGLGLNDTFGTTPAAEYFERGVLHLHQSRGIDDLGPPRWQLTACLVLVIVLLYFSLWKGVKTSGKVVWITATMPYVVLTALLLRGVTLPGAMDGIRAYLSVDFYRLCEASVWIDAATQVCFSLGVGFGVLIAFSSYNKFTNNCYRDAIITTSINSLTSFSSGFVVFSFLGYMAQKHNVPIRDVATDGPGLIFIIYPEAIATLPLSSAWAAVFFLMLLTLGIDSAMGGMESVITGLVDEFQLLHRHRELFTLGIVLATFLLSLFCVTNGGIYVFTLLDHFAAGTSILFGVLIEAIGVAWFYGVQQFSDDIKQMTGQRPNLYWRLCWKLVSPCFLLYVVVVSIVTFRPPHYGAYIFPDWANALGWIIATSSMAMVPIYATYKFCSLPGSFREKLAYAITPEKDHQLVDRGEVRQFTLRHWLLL
Sodium-dependent serotonin transporter (Rattus norvegicus), sequence (P31652 whole entry): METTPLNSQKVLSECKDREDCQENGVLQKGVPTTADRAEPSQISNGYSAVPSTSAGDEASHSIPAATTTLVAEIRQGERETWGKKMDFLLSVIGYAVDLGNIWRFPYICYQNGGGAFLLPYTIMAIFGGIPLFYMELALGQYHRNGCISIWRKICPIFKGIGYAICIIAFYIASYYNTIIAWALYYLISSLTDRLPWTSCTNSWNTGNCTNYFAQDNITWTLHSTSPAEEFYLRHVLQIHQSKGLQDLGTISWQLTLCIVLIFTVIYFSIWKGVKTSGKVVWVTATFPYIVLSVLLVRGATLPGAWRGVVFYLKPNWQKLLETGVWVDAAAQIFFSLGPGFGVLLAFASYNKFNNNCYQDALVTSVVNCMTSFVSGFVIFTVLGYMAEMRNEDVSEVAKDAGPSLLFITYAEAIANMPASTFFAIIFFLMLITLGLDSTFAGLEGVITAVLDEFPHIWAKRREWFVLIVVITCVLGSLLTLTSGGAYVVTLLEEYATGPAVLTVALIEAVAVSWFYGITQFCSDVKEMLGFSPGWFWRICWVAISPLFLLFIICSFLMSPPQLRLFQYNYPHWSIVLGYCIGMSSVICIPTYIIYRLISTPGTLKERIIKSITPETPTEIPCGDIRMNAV
Norepinephrine transporter (Rattus norvegicus), sequence (Q9WTR4 as listed by the source): as the sequence (Q9WTR4 whole entry) above
D(1A) dopamine receptor, sequence (P18901 whole entry): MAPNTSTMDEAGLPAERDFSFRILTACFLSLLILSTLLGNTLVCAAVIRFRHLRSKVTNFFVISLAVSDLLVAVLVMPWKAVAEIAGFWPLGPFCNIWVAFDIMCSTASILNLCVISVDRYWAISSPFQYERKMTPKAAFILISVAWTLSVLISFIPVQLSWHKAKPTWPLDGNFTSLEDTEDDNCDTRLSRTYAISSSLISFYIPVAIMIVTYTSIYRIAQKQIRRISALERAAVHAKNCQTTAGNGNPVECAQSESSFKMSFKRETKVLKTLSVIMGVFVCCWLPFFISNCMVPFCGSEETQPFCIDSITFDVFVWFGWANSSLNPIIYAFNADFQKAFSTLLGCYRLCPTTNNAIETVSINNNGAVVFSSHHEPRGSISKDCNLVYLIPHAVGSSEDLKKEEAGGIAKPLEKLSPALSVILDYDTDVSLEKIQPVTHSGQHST
D(2) dopamine receptor, sequence (P61169 whole entry): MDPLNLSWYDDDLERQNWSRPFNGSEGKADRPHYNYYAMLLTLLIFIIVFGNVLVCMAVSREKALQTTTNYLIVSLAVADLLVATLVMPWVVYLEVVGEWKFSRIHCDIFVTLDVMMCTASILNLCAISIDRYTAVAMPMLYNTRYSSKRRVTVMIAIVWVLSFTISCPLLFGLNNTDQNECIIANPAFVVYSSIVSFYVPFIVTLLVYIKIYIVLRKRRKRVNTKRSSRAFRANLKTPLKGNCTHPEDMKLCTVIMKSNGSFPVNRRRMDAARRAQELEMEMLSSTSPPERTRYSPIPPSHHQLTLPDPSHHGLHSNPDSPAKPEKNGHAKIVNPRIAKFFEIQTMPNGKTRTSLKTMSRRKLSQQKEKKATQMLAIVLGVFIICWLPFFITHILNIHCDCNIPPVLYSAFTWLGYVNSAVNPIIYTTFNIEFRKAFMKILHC
D(2) dopamine receptor (Rattus norvegicus), sequence (P61169 whole entry): as above
Sodium-dependent dopamine transporter (Rattus norvegicus), sequence (P23977 whole entry): as the sequence (P23977 whole entry) above

C[C@@]12CCCN1C[C@@H](c1ccccc1)c1ccccc12
ED50 [1]: inactive
inhibition [2]: 23%
Inhibition [3]: 25%
ED50 [4]: inactive
inhibition [5]: 2%
behavior [6]: Overt convulsant

C[C@@]12CCCN1C[C@H](c1ccccc1)c1ccccc12
Ki [7]: 24 nM
ED50 [8]: 3.8 mg/kg
ED50 [9]: 9.2 mg/kg
behavior [10]: Weak/Overt convulsant
Ki [11]: 40 nM

Br.COc1ccc2c(c1)[C@@H]1CCCN1C[C@H]2c1ccccc1
Ki [7]: 20.9 nM
inhibition [12]: 21%
ED50 [8]: 8 mg/kg
ED50 [9]: ~40 mg/kg
Ki [11]: 38.9 nM
behavior [13]: Significant depressant

O=[N+]([O-])c1ccc([C@@H]2CN3CCC[C@H]3c3ccccc32)cc1
behavior [14]: Weak
inhibition [2]: 25%
inhibition [15]: 21%
ED50 at 30 mg/kg [16]: > 30 mg/kg
inhibition [5]: 10%
ED50 [9]: > 30 mg/kg

Cl.c1ccc([C@@H]2CN3CCC[C@H]3c3ccccc32)cc1
ED50 at 30 mg/kg [16]: > 30 mg/kg
Ki [11]: 160 nM

Br.Oc1ccc([C@@H]2CN3CCC[C@@H]3c3ccccc32)cc1O
Ki [17]: 675 nM
Ki [7]: 0.81 nM
inhibition [18]: 0%
inhibition [19]: 26%
behavior [20]: Stimulant
ED50 [8]: 0.11 mg/kg
inhibition [21]: 5%
ED50 [9]: 0.19 mg/kg
Ki [11]: 10.1 nM
Ki [22]: > 1000 nM

Br.COc1cc2c(cc1OC)[C@@H]1CCCN1C[C@H]2c1ccccc1
Ki [23]: 400 nM
Inhibition [24]: 16%
inhibition [12]: 10%
ED50 at 30 mg/kg [16]: > 30 mg/kg
ED50 [4]: inactive
Ki [11]: 106 nM
behavior [6]: Convulsant
Ki [22]: 452 nM
